The results in this text go back to ChEMBL document CHEMBL3414425, “Synthesis and biological evaluation of new imidazo[2,1-b][1,3,4]thiadiazole-benzimidazole derivatives” (Eur J Med Chem, 2015).

For data set [1], the system named is Mycobacterium tuberculosis. The data set can be described thus: Antitubercular activity against Mycobacterium tuberculosis H37Rv ATCC 27294/XDR-TB incubated for 28 days by agar dilution method. Particulars: 672 h. Type of data set: functional. The gist of the method:
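Agar dilution: two-fold dilutions in Middlebrook 7H11 agar with OADC. Inoculum from fresh 7H11/OADC slants adjusted to 1 mg/mL wet weight in 0.05% Tween 80 saline, diluted 10^-2 (~10⁷ cfu/mL); 5 µL spotted per tube. Incubated 37 °C; MIC, lowest concentration fully inhibiting growth, read after 28 days, in triplicate.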

Data set [2] relates to Escherichia coli. The data set can be described thus: Antibacterial activity against Escherichia coli at 1 mg/ml incubated for 18 hrs by well plate technique. Type of data set: functional. The note with it: for zone of inhibition at 1000 µg/mL: read-out: DIZ. The gist of the method:
(§1)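 Bacteria kept on nutrient agar at 37 °C, grown statically in nutrient broth (start ~10-100 cfu/mL) at 37 °C for 18-24 h. Suspensions diluted in saline and spread on nutrient agar, then wells cut with a cork borer. Compound in DMSO at 1 or 0.5 mg/mL added to wells, 37 °C, 18 h. Inhibition zone diameter measured minus DMSO value; triplicate; streptomycin standard.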

For data set [3], the system named is Escherichia coli. Briefly: Antibacterial activity against Escherichia coli at 0.5 mg/ml incubated for 18 hrs by well plate technique. Type of data set: functional. Particulars: for zone of inhibition at 500 µg/mL: read-out: DIZ. The method, boiled down: as §1
Data set [4] concerns Staphylococcus aureus. The data set can be described thus: Antibacterial activity against Staphylococcus aureus at 1 mg/ml incubated for 18 hrs by well plate technique. Type of data set: functional. The note with it: for zone of inhibition at 1000 µg/mL: read-out: DIZ. The gist of the method: as §1
Data set [5] has as its system Staphylococcus aureus. The data set can be described thus: Antibacterial activity against Staphylococcus aureus at 0.5 mg/ml incubated for 18 hrs by well plate technique. Particulars: for zone of inhibition at 500 µg/mL: read-out: DIZ. Type of data set: functional. The method, boiled down:
as §1

Data set [6] concerns Pseudomonas aeruginosa. The data set can be described thus: Antibacterial activity against Pseudomonas aeruginosa at 1 mg/ml incubated for 18 hrs by well plate technique. In kind it is functional. The note with it: for zone of inhibition at 1000 µg/mL: read-out: DIZ. The method, boiled down:
as §1

For data set [7], the system named is Pseudomonas aeruginosa. Briefly: Antibacterial activity against Pseudomonas aeruginosa at 0.5 mg/ml incubated for 18 hrs by well plate technique. In kind it is functional. Particulars: for zone of inhibition at 500 µg/mL: read-out: DIZ. The method, boiled down: as §1
The subject of data set [8] is Salmonella typhi. The data set can be described thus: Antibacterial activity against Salmonella typhi at 1 mg/ml incubated for 18 hrs by well plate technique. In kind it is functional, Salmonella enterica subsp. enterica serovar Typhi. Particulars: for zone of inhibition at 1000 µg/mL: Salmonella enterica, read-out: DIZ. The gist of the method: (§2)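 Well diffusion on nutrient agar; strains kept on nutrient agar at 37 °C, grown statically in nutrient broth 18-24 h at 37 °C, diluted in saline, 0.1 ml spread per plate. Compounds in DMSO at 1 and 0.5 mg/mL added to cork-bored wells; 18 h at 37 °C. Inhibition zone diameter measured, DMSO value subtracted; triplicate; streptomycin reference.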

Data set [9] relates to Salmonella typhi. The data set can be described thus: Antibacterial activity against Salmonella typhi at 0.5 mg/ml incubated for 18 hrs by well plate technique. In kind it is functional, Salmonella enterica subsp. enterica serovar Typhi. The note with it: for zone of inhibition at 500 µg/mL: Salmonella enterica, read-out: DIZ; for diameter of the inhibition zone (DIZ): Salmonella enterica subsp. enterica serovar Typhi. The method, boiled down:
as §2

In data set [10] the test system is Aspergillus flavus. Briefly: Antifungal activity against Aspergillus flavus at 1 mg/ml incubated for 3 days. Particulars: for zone of inhibition at 1000 µg/mL: 72 h, read-out: IZ. Type of data set: functional. The gist of the method: (§3)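 Well plate method on potato dextrose agar. Fungal stock suspended in distilled water with Tween 80 and swabbed over plates. Samples in DMSO at 1 and 0.5 mg/mL added to wells, incubated 25 °C for 3 days, then scored for inhibition zones; fluconazole standard.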

For data set [11], the system named is Aspergillus flavus. Briefly: Antifungal activity against Aspergillus flavus at 0.5 mg/ml incubated for 3 days. Type of data set: functional. Particulars: for zone of inhibition at 500 µg/mL: 72 h, read-out: IZ. The gist of the method:
as §3

Data set [12] deals with Chrysosporium keratinophilum. The data set can be described thus: Antifungal activity against Chrysosporium keratinophilum at 1 mg/ml incubated for 3 days. In kind it is functional. The note with it: for zone of inhibition at 1000 µg/mL: 72 h, read-out: IZ. The method, boiled down:
as §3

The test system of data set [13] is Chrysosporium keratinophilum. The data set can be described thus: Antifungal activity against Chrysosporium keratinophilum at 0.5 mg/ml incubated for 3 days. In kind it is functional. The note with it: for zone of inhibition at 500 µg/mL: 72 h, read-out: IZ. The gist of the method: as §3
The test system of data set [14] is Candida albicans. The data set can be described thus: Antifungal activity against Candida albicans at 1 mg/ml incubated for 3 days. In kind it is functional. Particulars: for zone of inhibition at 1000 µg/mL: 72 h, read-out: IZ. The method, boiled down: as §3
In data set [15] the test system is Candida albicans. The data set can be described thus: Antifungal activity against Candida albicans at 0.5 mg/ml incubated for 3 days. The note with it: for zone of inhibition at 500 µg/mL: 72 h, read-out: IZ. In kind it is functional. The method, boiled down:
as §3

Data set [16] is described as follows: Antioxidant activity assessed as DPPH radical scavenging activity incubated for 10 mins by UV-visible spectrometry. Type of data set: physicochemical. The method, boiled down: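 DPPH free-radical scavenging; absorbance read at 517 nm against a methanol blank. % scavenging = (A control − A sample)/A control × 100.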
Data set [17] is described as follows: Cytotoxicity against African green monkey Vero cells assessed as growth inhibition at 62.5 ug/ml after 72 hrs by MTT assay. Particulars: chlorocebus sabaeus, read-out: GI. In kind it is cell-based. The method, boiled down:
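Vero cells grown in MEM + 10% FBS at 37 °C, 5% CO2. Seeded ~10,000 cells/well, 24 h to a partial monolayer. Compounds in DMSO diluted in MEM + 2% FBS (1 mg/ml stock, two-fold dilutions) for 72 h. MTT 3 h, formazan dissolved in propanol, A540. % inhibition = 100 − (mean OD test/mean OD control × 100).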

≈ marks a conversion by molar mass, not a printed value. Calls of active or inactive are those of the source. The calls are words filed in the database; no cut-off is given here.

Turning to `Cc1ccc(-c2nn3c(-c4nc5ccccc5[nH]4)c(-c4ccc(Cl)cc4)nc3s2)cc1`, it took 3.12 µg/mL (≈ 7.07 µM) to inhibit growth in data set [1] (MIC). Further, the zone of inhibition at 1000 µg/mL is 4 mm with Escherichia coli [2], 3 mm in the data set with Staphylococcus aureus [4], 6 mm in the data set with Pseudomonas aeruginosa [6] and 4 mm in the data set on Salmonella typhi [8]. For the same compound, the zone of inhibition at 500 µg/mL in the data set on Escherichia coli [3] was determined as 2 mm; in the data set on Staphylococcus aureus [5], 2 mm; in the data set with Pseudomonas aeruginosa [7], 3 mm; with Salmonella typhi [9], 2 mm. The “inhibition zone (IZ)” value (in the data set on Aspergillus flavus [10]; in the data set with Aspergillus flavus [11]; in data set [12]; in data set [13]; in the data set on Candida albicans [14]; in the data set with Candida albicans [15]) was “inactive” in each case. The “inhibition (INH)” value in data set [16] is reported as 18.8%. For the same compound, the inhibition at 72 h, 62.5 ug/ml in data set [17] stood at 13.3%.
Take `Fc1ccc(-c2nc3sc(-c4ccc(Cl)cc4)nn3c2-c2nc3ccccc3[nH]2)cc1`: inhibition of growth in data set [1] (MIC) required 3.12 µg/mL (≈ 7.01 µM). The zone of inhibition at 1000 µg/mL with Escherichia coli [2] worked out at 5 mm; in the data set with Staphylococcus aureus [4], 7 mm; with Pseudomonas aeruginosa [6], 8 mm; in the data set with Salmonella typhi [8], 3 mm; in the data set with Aspergillus flavus [10] it was 4 mm; in [12], 4 mm. Further, in the data set with Candida albicans [14], the zone of inhibition at 1000 µg/mL came to 3 mm. In addition, the zone of inhibition at 500 µg/mL with Escherichia coli [3] came out at 3 mm; in the data set on Staphylococcus aureus [5], 3 mm; with Pseudomonas aeruginosa [7] it was 5 mm; with Salmonella typhi [9], 1 mm; with Aspergillus flavus [11] it was 2 mm; in [13] it was 3 mm. Moreover, the zone of inhibition at 500 µg/mL in the data set on Candida albicans [15] stood at 1 mm. The “inhibition (INH)” value in data set [16] worked out at 21.7%. Also, in [17], the inhibition at 72 h, 62.5 ug/ml turned out to be 10.7%.
As for `Cc1ccc(-c2nc3sc(C)nn3c2-c2nc3ccccc3[nH]2)cc1`, the MIC (usually the lowest concentration that inhibits growth of the organism) in data set [1] is 3.12 µg/mL (≈ 9.05 µM). Besides, the zone of inhibition at 1000 µg/mL came to 5 mm with Escherichia coli [2], 5 mm in the data set on Staphylococcus aureus [4], 3 mm with Pseudomonas aeruginosa [6] and 6 mm in the data set on Salmonella typhi [8]. Besides, the zone of inhibition at 500 µg/mL was 2 mm in the data set with Escherichia coli [3], 3 mm in the data set with Staphylococcus aureus [5] and 2 mm with Pseudomonas aeruginosa [7]. The “diameter of the inhibition zone (DIZ)” value in the data set on Salmonella typhi [9] is “inactive”. Further, the “inhibition zone (IZ)” value (in the data set on Aspergillus flavus [10]; in the data set on Aspergillus flavus [11]; in data set [12]; in [13]; with Candida albicans [14]; in the data set on Candida albicans [15]) was “inactive” each time. The “inhibition (INH)” value in data set [16] came to 28.6%. The inhibition at 72 h, 62.5 ug/ml in data set [17] came out at 5.03%.
In [1], `Cc1ccc(-c2nn3c(-c4nc5cc([N+](=O)[O-])ccc5[nH]4)c(-c4ccc(F)cc4)nc3s2)cc1` yielded a minimum inhibitory concentration (MIC) of 6.25 µg/mL (≈ 13.3 µM). Also, the zone of inhibition at 1000 µg/mL with Escherichia coli [2] was found to be 4 mm; in the data set on Staphylococcus aureus [4] it was 4 mm; in the data set on Pseudomonas aeruginosa [6], 3 mm; with Salmonella typhi [8], 4 mm; in the data set on Aspergillus flavus [10], 5 mm; in data set [12], 4 mm. Moreover, the zone of inhibition at 1000 µg/mL in the data set with Candida albicans [14] stood at 5 mm. Also, the zone of inhibition at 500 µg/mL in the data set with Escherichia coli [3] was 2 mm; with Staphylococcus aureus [5] it was 2 mm; in the data set on Pseudomonas aeruginosa [7], 2 mm; with Salmonella typhi [9] it was 1 mm; with Aspergillus flavus [11], 2 mm; in [13], 2 mm. The zone of inhibition at 500 µg/mL in the data set on Candida albicans [15] amounted to 2 mm. Further, the “inhibition (INH)” value in data set [16] was found to be 22.3%. Also, the inhibition at 72 h, 62.5 ug/ml in [17] amounted to 10.5%.
In [1], `COc1ccc(-c2nc3sc(-c4ccc(C)cc4)nn3c2-c2nc3cc(Cl)ccc3[nH]2)cc1` yielded an MIC of 3.12 µg/mL (≈ 6.62 µM). In addition, the zone of inhibition at 1000 µg/mL in the data set with Escherichia coli [2] worked out at 4 mm; with Staphylococcus aureus [4], 6 mm; with Pseudomonas aeruginosa [6] it was 7 mm; in the data set on Salmonella typhi [8], 3 mm; in the data set with Aspergillus flavus [10], 3 mm; in data set [12], 4 mm. For the same compound, in the data set with Candida albicans [14], the zone of inhibition at 1000 µg/mL came to 3 mm. Moreover, the zone of inhibition at 500 µg/mL came out at 2 mm with Escherichia coli [3]; 3 mm with Staphylococcus aureus [5]; 3 mm in the data set with Pseudomonas aeruginosa [7]; 1 mm with Salmonella typhi [9]; 2 mm in the data set on Aspergillus flavus [11]; 2 mm in [13]. In the data set with Candida albicans [15], the zone of inhibition at 500 µg/mL is 2 mm. In addition, the “inhibition (INH)” value in data set [16] is reported as 31.3%. In addition, in [17], the inhibition at 72 h, 62.5 ug/ml is 8.31%.
In data set [1], `COc1ccc(-c2nc3sc(C)nn3c2-c2nc3ccccc3[nH]2)cc1` registered an MIC of 6.25 µg/mL (≈ 17.3 µM). Moreover, the “diameter of the inhibition zone (DIZ)” value with Escherichia coli [2], with Escherichia coli [3], with Staphylococcus aureus [4], with Staphylococcus aureus [5], with Pseudomonas aeruginosa [6] and in the data set with Pseudomonas aeruginosa [7] was “inactive” throughout. Moreover, the “diameter of the inhibition zone (DIZ)” value in the data set on Salmonella typhi [8] (Salmonella enterica subsp. enterica serovar Typhi) and with Salmonella typhi [9] was “inactive” throughout. The “inhibition zone (IZ)” value (with Aspergillus flavus [10]; in the data set with Aspergillus flavus [11]; in data set [12]; in data set [13]; with Candida albicans [14]; in the data set on Candida albicans [15]) was “inactive” throughout. For the same compound, in data set [16], the “inhibition (INH)” value stood at 21.4%. Besides, the inhibition at 72 h, 62.5 ug/ml in data set [17] was 7.1%.
